≈ marks a conversion by molar mass, not a printed value.
What was measured:
THP-1 [1] = assay: Cytotoxicity against human THP1 cells at 3 ug/ml; format: cell-based
[2] = tested on: Mycobacterium tuberculosis; assay: Antitubercular activity against dormant stage of Mycobacterium tuberculosis H37Ra ATCC 25177 after 12 days by XRMA; format: functional, organism-based; details: H37Ra ATCC 25177, 288 h
Summary of the method: (§1)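 MIC against dormant-stage bacilli, read out by XTT reduction menadione assay (XRMA), with rifampicin MIC determined the same way as reference.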

[3] = tested on: Mycobacterium tuberculosis; assay: Antitubercular activity against dormant stage of Mycobacterium tuberculosis H37Ra ATCC 25177 by two fold dilution technique; format: functional; summary of the method: as §1
[4] = tested on: Mycobacterium tuberculosis; assay: Antitubercular activity against dormant stage of Mycobacterium tuberculosis H37Ra ATCC 25177 assessed as growth inhibition at 3 ug/ml after 12 days by XRMA relative to control; format: functional; details: H37Ra ATCC 25177, 288 h
[5] = tested on: Mycobacterium tuberculosis; assay: Antitubercular activity against dormant stage of Mycobacterium tuberculosis H37Ra ATCC 25177 assessed as growth inhibition at 30 ug/ml after 12 days by XRMA relative to control; format: functional; details: H37Ra ATCC 25177, 288 h
THP-1 [6] = assay: Cytotoxicity against human THP1 cells at 30 ug/ml; format: cell-based
THP-1 [7] = assay: Cytotoxicity against human THP1 cells at 10 ug/ml; format: cell-based
[8] = (§2) Growth inhibition of human PANC1 cells by MTT assay; format: cell-based, PANC-1; details: PANC-1 cells
Summary of the method: (§3)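 Human cancer cell lines were exposed in vitro to a range of compound concentrations. Viability was read by MTT colorimetric assay, and GI50 and GI90 were derived from the concentration series.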

PANC-1 = assay: as §2; format: cell-based; details: panc-1; summary of the method: as §3
[9] = tested on: Mycobacterium tuberculosis; assay: Antitubercular activity against dormant stage of Mycobacterium tuberculosis H37Ra ATCC 25177 assessed as growth inhibition at 10 ug/ml after 12 days by XRMA relative to control; format: functional; details: H37Ra ATCC 25177, 288 h
HeLa = assay: (§4) Growth inhibition of human HeLa cells by MTT assay; format: cell-based; details: hela; summary of the method: as §3
[10] = as §4; format: cell-based; details: HeLa cells; summary of the method: as §3
[11] = (§5) Growth inhibition of human A549 cells by MTT assay; format: cell-based; details: A549 cells; summary of the method: as §3
A549 = assay: as §5; format: cell-based; details: a549; summary of the method: as §3
[12] = tested on: Mycobacterium tuberculosis; assay: Antitubercular activity against dormant stage of Mycobacterium tuberculosis H37Ra ATCC 25177 infected in human THP1 cells by nitrate reductase assay; format: functional, organism-based; details: for MIC90: H37Ra ATCC 25177; for IC50: H37Ra ATCC 25177, THP-1
[13] = Growth inhibition of human THP1 cells; format: cell-based; details: THP-1 cells

SMILES	Activity (THP-1 [1]) [%]	IC50 [2]	MIC90 [3]	inhibition at 3 µg/mL [4] [%]	inhibition at 30 µg/mL [5] [%]	Activity (THP-1 [6]) [%]	Activity (THP-1 [7]) [%]	GI50 [8] [µg/mL]	GI90 (PANC-1) [µg/mL]	inhibition at 10 µg/mL [9] [%]	GI90 (HeLa) [µg/mL]	GI50 [10] [µg/mL]	GI50 [11] [µg/mL]	GI90 (A549) [µg/mL]	MIC90 [12]	IC50 [12]	GI50 [13] [µg/mL]
Cc1nc(C)c(-c2nn(-c3ccc(F)cc3)cc2/C=C/C(=O)c2c(O)cc(C)c(Cl)c2C)s1	13.12	> 30000 nM	> 30 µg/mL	3.39	10.1	41.43	18.42	35.2 (≈ 73.1 µM)	97.41 (≈ 202 µM)	9.47	128.28 (≈ 266 µM)	59.3 (≈ 123 µM)	33.5 (≈ 69.4 µM)	84.31 (≈ 175 µM)	> 30 µg/mL	> 30 µg/mL	–
Cc1nc(C)c(-c2nn(-c3ccc(F)cc3)cc2/C=C/C(=O)c2cc(Cl)ccc2O)s1	16.49	> 30 µg/mL	> 30 µg/mL	2.66	3.39	36.55	34.74	> 250	> 250	5.49	> 250	> 250	> 250	> 250	> 30 µg/mL	> 30 µg/mL	–
Cc1nc(C)c(-c2nn(-c3ccc(F)cc3)cc2/C=C/C(=O)c2cc(Br)ccc2O)s1	20.41	> 30 µg/mL	> 30 µg/mL	23.5	27.5	24.98	21.42	> 250	> 250	9	44.94 (≈ 90.2 µM)	4.88 (≈ 9.79 µM)	> 250	> 250	> 30 µg/mL	> 30 µg/mL	–
Cc1ccc(O)c(C(=O)/C=C/c2cn(-c3ccc(F)cc3)nc2-c2sc(C)nc2C)c1	14.14	5560 nM	32.7 µM	34.7	96	24.3	15.3	52.4 (≈ 121 µM)	114.87 (≈ 265 µM)	61.7	77.32 (≈ 178 µM)	29.9 (≈ 68.9 µM)	47.8 (≈ 110 µM)	136.87 (≈ 316 µM)	17.1 µM	2860 nM	–
Cc1ccc(O)c(C2=NNC(c3cn(-c4ccc(F)cc4)nc3-c3sc(C)nc3C)C2)c1 (stereo not drawn)	5.94	4310 nM	46.4 µM	24.8	36.7	24.05	10.7	> 250	> 250	39.7	> 250	> 250	> 250	> 250	33.4 µM	11900 nM	–
Cc1nc(C)c(-c2nn(-c3ccc(F)cc3)cc2C2CC(c3c(O)cc(C)c(Cl)c3C)=NN2)s1 (stereo not drawn)	9.52	80 nM	5.04 µM	91	93.7	18.32	15.45	41.6 (≈ 83.9 µM)	77.64 (≈ 157 µM)	95.4	46.87 (≈ 94.5 µM)	25.2 (≈ 50.8 µM)	43.4 (≈ 87.4 µM)	88.98 (≈ 179 µM)	1.23 µM	440 nM	> 30
Cc1ccc2oc(-c3cn(-c4ccc(F)cc4)nc3-c3sc(C)nc3C)cc(=O)c2c1	0.8	1070 nM	5.89 µM	47.8	92.2	4.94	2.34	> 250	> 250	88.6	> 250	> 250	> 250	> 250	1.23 µM	160 nM	> 30
Cc1nc(C)c(-c2nn(-c3ccc(F)cc3)cc2/C=C/C(=O)c2cc(Cl)cc(Cl)c2O)s1	15.71	> 30 µg/mL	> 30 µg/mL	20.4	30.5	49.76	17.69	> 250	> 250	26.8	> 250	> 250	> 250	> 250	> 30 µg/mL	> 30 µg/mL	–
Cc1nc(C)c(-c2nn(-c3ccc(F)cc3)cc2/C=C/C(=O)c2cc(Cl)c(C)cc2O)s1	10.73	2440 nM	49.7 µM	3.95	92.7	17.45	13.26	> 250	> 250	16.3	87.29 (≈ 187 µM)	34.9 (≈ 74.5 µM)	> 250	> 250	7.56 µM	1920 nM	–
Cc1nc(C)c(-c2nn(-c3ccc(F)cc3)cc2C2CC(c3cc(Cl)c(C)cc3O)=NN2)s1 (stereo not drawn)	9.1	520 nM	9.65 µM	38.8	95.6	17.93	10.66	127 (≈ 264 µM)	> 250	43.5	> 250	> 250	146 (≈ 302 µM)	> 250	8.59 µM	1620 nM	> 30
CC(=O)O[C@H]1C(=O)[C@@]2(C)[C@H]([C@H](OC(=O)c3ccccc3)[C@]3(O)C[C@H](OC(=O)[C@H](O)[C@@H](NC(=O)c4ccccc4)c4ccccc4)C(C)=C1C3(C)C)[C@]1(OC(C)=O)CO[C@@H]1C[C@@H]2O [PACLITAXEL]	–	–	–	–	–	–	–	–	5.715 (≈ 6.69 µM)	–	0.075 (≈ 0.0878 µM)	–	–	0.0706 (≈ 0.0827 µM)	–	–	–
CO[C@H]1/C=C/O[C@@]2(C)Oc3c(C)c(O)c4c(O)c(c(/C=N/N5CCN(C)CC5)c(O)c4c3C2=O)NC(=O)/C(C)=C\C=C\[C@H](C)[C@H](O)[C@@H](C)[C@@H](O)[C@@H](C)[C@H](OC(C)=O)[C@@H]1C [RIFAMPIN]	–	–	0.91 µM	–	–	–	–	> 100	> 100	–	> 100	> 100	> 100	> 100	–	–	–

— ChEMBL document CHEMBL4392833, “Thiazolyl-pyrazole derivatives as potential antimycobacterial agents” (Bioorg Med Chem Lett, 2019)
